CHT allo act: allosteric activators of human choline transporter CHT. AID 488977. actives 0.49% (n = 310,000). Q9GZV3. B-score at 10 µM. CHT-expressing cells, membrane potential dye, choline EC20; hits give high values; LV-AA mutant CHT in HEK293 cells;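 active = initial fluorescence not abnormally high and integrated response B-score, plate-corrected, over 3 SD above library mean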
Target sequence (Q9GZV3 whole entry, looked up): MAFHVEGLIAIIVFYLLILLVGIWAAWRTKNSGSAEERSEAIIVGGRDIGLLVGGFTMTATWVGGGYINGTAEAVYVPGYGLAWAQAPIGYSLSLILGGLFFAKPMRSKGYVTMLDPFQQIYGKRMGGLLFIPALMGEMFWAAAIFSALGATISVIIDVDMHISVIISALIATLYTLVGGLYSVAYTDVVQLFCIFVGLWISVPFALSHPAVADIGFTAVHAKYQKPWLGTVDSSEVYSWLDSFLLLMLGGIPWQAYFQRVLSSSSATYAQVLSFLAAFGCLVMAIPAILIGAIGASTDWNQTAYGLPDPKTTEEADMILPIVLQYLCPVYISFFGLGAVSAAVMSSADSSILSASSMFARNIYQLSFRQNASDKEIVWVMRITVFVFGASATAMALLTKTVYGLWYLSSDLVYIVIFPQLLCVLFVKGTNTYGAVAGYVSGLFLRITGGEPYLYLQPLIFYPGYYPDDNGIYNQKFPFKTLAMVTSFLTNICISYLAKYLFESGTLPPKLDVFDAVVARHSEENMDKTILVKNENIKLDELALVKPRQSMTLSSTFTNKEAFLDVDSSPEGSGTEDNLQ
proCasp3 act: procaspase-3 (human) activation | P42574 | recombinant procaspase-3 D3A, Ac-DEVD-pNA absorbance 405 nm | activation, % at 8.5 µM | actives 0.11% (n = 330,000) | AID 463141;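 active = activation above the mean of all tested compounds plus 3 SD, cut at about 21% in these data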
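Compound: 8.5 µM single point, 0.8% DMSO / Material: Autoprocessing-dead procaspase-3 D3A mutant enzyme / Timing: 1 h preincubation plus 2 h reaction at 25 °C / Medium: Zinc-free HEPES/NaCl buffer with 0.01% Triton X-100 at pH 7.4 / Technique: 405 nm absorbance of p-nitroaniline, reads at 0 and 120 min / Repeats: one well per compound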
CHT inh: inhibitors of human choline transporter CHT; Q9GZV3; CHT-expressing cells, membrane potential dye, choline response; hits give low values; AID 488975; actives 0.86% (n = 310,000); B-score at 10 µM;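 active = B-score over 3 SD under the library average, and starting fluorescence ratio not unusually high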;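 also: choline stimulus applied at its EC90 after an EC20 pre-addition; B-score computed on integrated fluorescence ratio after choline addition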
proCasp7 act: activates human procaspase-7, counter-screen for procaspase-3 activators; recombinant procaspase-7, Ac-DEVD-pNA absorbance 405 nm; D23A/D198A/D206A triple mutant, cannot self-cleave; scale: DMSO 0, 5 µM enzyme 100; actives 0.093% (n = 330,000); activation, % at 8.5 µM;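 active = percent activation above the screen-wide mean plus 3 SD, cut at about 25% in these data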
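buffer or medium = Zinc-free HEPES/NaCl buffer, pH 7.4 | material = Procaspase-7 triple mutant (PC-7 D3A) | input = 2 µM procaspase-7 mutant as dispensed | signal = Epi-absorbance of released pNA at 405 nm, two timepoints | timing = 1 h preincubation, 2 h reaction | replicates = singlicate compound testing | evaluation = % activation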
CHT activ conf: human CHT activation, confirmatory screen | AID 504833 | actives 91% (n = 2,500) | CHT-expressing cells, membrane potential dye fluorescence (FDSS); % of choline EC20–EC90 response window; HEK293 expressing CHT LV-AA mutant; choline added at its EC20 | shares compounds with CHT allo act | activation, % at 10 µM;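 active = primary screen active, with duplicate mean activation above negative control mean plus 3 SD, cut at about 11% in these data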
HEK293 MP dye: activity in parental HEK293 cells lacking CHT; shares compounds with CHT allo act; membrane potential dye fluorescence (FDSS); measured after EC20 choline addition; ratio readout change at 10 µM, hits read low; actives 62% (n = 2,500);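 active = duplicate-averaged ratio beyond 3 SD from buffer wells, up or down, though filed actives are nearly all decreases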
Each line names hits and unclear results; the compound was inactive in the other large screens (follow-up assays come after a bar, where shown); ! = not active in a repeat. Hits are enriched below; roughly 1.3% of the tested compounds scored in any of these assays.

CC(C)(C)N(NC(=O)Nc1ccc(Cl)cc1)C(=O)c1ccccc1	none
Cc1cc(NCCCn2ccnc2)n2nc(-c3ccc(F)cc3)cc2n1	CHT allo act 8.02 | CHT activ conf 41.5 | HEK293 MP dye -71.2
CCOc1ccc(NC2=C(Cl)C(=O)N(Cc3ccccc3)C2=O)cc1	none
CCCCNc1ccc(C(CC(N)=O)NC(=O)c2ccccc2)cc1[N+](=O)[O-] (stereo not given)	none
O=[N+]([O-])c1ccc(CSc2nnc(Cc3ccccc3)n2-c2ccc(F)cc2)cc1	none | CHT activ conf 20.8 | HEK293 MP dye inactive
Cc1cc(NC(=O)CCCSc2nc(-c3ccco3)cc(C(F)(F)F)n2)n(-c2ccccc2)n1	none | CHT activ conf 15 | HEK293 MP dye inactive
CCN(CC)C1=CC(=[N+]2CCCC2)CC(C)(C)C1	none | CHT activ conf 46 | HEK293 MP dye inactive
Cc1ccc([C@@H]2CC=C(C(=O)O)[C@H](c3ccccc3F)N2S(=O)(=O)c2ccccc2C)cc1	none (no result: CHT allo act, CHT inh)
CCc1nnc(NC(=O)CSc2nccn2-c2ccccc2)s1	none
COc1ccc(S(=O)(=O)N2CCCCCC2)cc1C(=O)N(C)CCOc1ccccc1	CHT allo act 6.48 | CHT activ conf 26.5 | HEK293 MP dye inactive
Cn1c2ccc(F)cc2c2ncn(CCCN(CCO)CCO)c(=O)c21	none | CHT activ conf 49.6 | HEK293 MP dye -40.9
Cn1c(N)c(C(=O)COC(=O)c2ccc(Cl)nc2)c(=O)n(C)c1=O	CHT allo act 7.54 | CHT activ conf 21.9 | HEK293 MP dye -30.5
CC(=O)N1N=C(c2cccs2)CC1c1cccs1 (stereo not given)	none
CCN(CC)CCNC(=O)c1cc2c(-c3ccc(Cl)cc3)nn(C)c2s1	CHT allo act 9.89 | CHT activ conf 32.9 | HEK293 MP dye -20.9
COc1ccc(S(=O)(=O)N2c3ccc(F)cc3CCC2C)cc1 (stereo not given)	none | CHT activ conf 43.9 | HEK293 MP dye inactive
Cc1c(CCC(=O)O)c(=O)oc2cc3occ(C(C)(C)C)c3cc12	none
CN(CCOc1ccccc1)CC(=O)Nc1ccc(Cl)c(S(=O)(=O)N(C)C)c1	CHT allo act 7 | CHT activ conf inactive | HEK293 MP dye inactive
COc1ccc(C(=O)NNC(=O)c2cc3cc([N+](=O)[O-])ccc3oc2=O)cc1OC	none
Cc1cccnc1NC(=O)/C=C/c1ccc2c(c1)OCO2	none | CHT activ conf 43.7 | HEK293 MP dye -39.9
CCOCCCNC(=O)CN1CCN(S(=O)(=O)c2ccc3c(c2)CCC3)CC1	none (no result: CHT allo act, CHT inh)
O=C(COC(=O)CNC(=O)c1ccc(Cl)cc1Cl)NCc1ccco1	none
COc1ccc(CC(NC(C)=O)C(=O)NC2CCN(C(=O)Nc3ccccc3C)CC2)cc1OC (stereo not given)	none
CCC[n+]1c(C)sc2c3c(ccc21)CCCC3	CHT allo act 11 | CHT activ conf 82 | HEK293 MP dye -69
COc1ccc(C(=O)N2CCc3cc(OC)c(OC)cc3C2c2ccc(OC)c(OC)c2)cc1OC (stereo not given)	none (no result: proCasp3 act, proCasp7 act)
COCO/C=C(\NC(C)=O)c1ccccc1	none (no result: CHT allo act, CHT inh)
Cc1nnc2ccc(N3CCN(c4ccccn4)CC3)nn12	CHT allo act 7.23 | CHT activ conf 52.7 | HEK293 MP dye -51.2
COc1ccc(N2CC(C)Cn3c2nc2c3c(=O)n(Cc3ccc(F)cc3)c(=O)n2C)c(OC)c1 (stereo not given)	none | CHT activ conf 18 | HEK293 MP dye inactive
CC[C@H]1CN2CCc3cc(OC)c(OC)cc3C2C[C@@H]1C[C@H]1NCCc2cc(OC)c(OC)cc21 (stereo not given in full)	CHT allo act 13.8 | CHT activ conf 41.3 | HEK293 MP dye -43.4
CCOc1c([N+](=O)[O-])cc2c(C)c(C(=O)N3CCN(C)CC3)oc2c1OCC	none
COc1cc(C(=O)Nc2scc(-c3ccccc3)c2C(=O)O)cc(OC)c1OC	none
Cn1ccnc1-c1nc2ccccc2[nH]c1=O	CHT allo act 7.09 | CHT activ conf 63.1 | HEK293 MP dye -54.7
COc1ccc2c(ccc[n+]2CC(=O)c2ccccc2)c1	none (no result: proCasp3 act, proCasp7 act)
Oc1ccc(Nc2ccnc3cc(Cl)ccc23)cc1	none
COc1ccc2occ(C(=O)c3coc4ccc(O)c(CN(C)C)c34)c2c1	CHT allo act 7.61 | CHT activ conf 31.6 | HEK293 MP dye -36.3
CCOC(=O)c1ccccc1NC(=O)COc1coc(CN2CCc3ccccc32)cc1=O	none | CHT activ conf 25.9 | HEK293 MP dye inactive
CN1C2=NCCN2C(=O)c2ccccc21	CHT allo act 9.37 | CHT activ conf 28.5 | HEK293 MP dye -51.8
COc1ccccc1OCCSc1nnc(C)n1-c1ccccc1	none
C(=N\Nc1ccccn1)/c1cccnc1	none | CHT activ conf 59.0 | HEK293 MP dye -54.1
Cc1ccc(C(=O)NC2CCCc3c2cnn3-c2ccc(F)cc2F)cn1 (stereo not given)	none
CC1=N/C(=C\c2ccc(OC(C)C)cc2)C(=O)N1c1ccc(C(=O)O)cc1	none
Cc1ccc(OCC(=O)NNC(=O)C2CC(=O)N(c3ccc4c(c3)OCCO4)C2)cc1 (stereo not given)	none
Cc1nnc(N2CCC(C(=O)N3CCCCC3)CC2)c2nn(-c3ccc(Cl)cc3)c(C)c12	none | CHT activ conf 39 | HEK293 MP dye inactive
COc1ccc(C(=O)C[n+]2ccccc2/C=N/O)cc1	none | CHT activ conf 19.1 | HEK293 MP dye -24.7
CCOc1ccc(CN2CCN(CC3CC3)CC2CCO)cc1 (stereo not given)	none
COC1=C(Nc2ccc(O)cc2)C(=O)c2ccccc2C1=O	none | CHT activ conf 29.0 | HEK293 MP dye -78.1
CCOc1ccc(N(CC(=O)N2CCN(Cc3ccccc3)CC2)S(C)(=O)=O)cc1	none
O=C(CCS(=O)(=O)c1ccc(Br)cc1)NC1CCCC1	none
C#Cc1ccc(CN2CCCC(C(=O)Nc3ccccc3Oc3cccnc3)C2)cc1 (stereo not given)	none | CHT activ conf 16.6 | HEK293 MP dye inactive
CCN1C(=O)N/C(=C/c2ccc(C)o2)C1=O	none
CN(C)c1cccc2c(C=C(C#N)C#N)ccc(N(C)C)c12	CHT allo act 10.5 | CHT activ conf 56.8 | HEK293 MP dye -72.9
O=C1CC2(CCN(C(=O)c3ccccc3Cl)CC2)Oc2ccccc21	none | CHT activ conf inactive | HEK293 MP dye inactive
O=C(/C=C/c1cccc([N+](=O)[O-])c1)OCC1CCCO1 (stereo not given)	none (no result: proCasp3 act, proCasp7 act)
